The term IC50 denotes the concentration that inhibits the measured activity by half.

In ChEMBL document CHEMBL1949533, “Novel molecular combination deriving from natural aminoacids and polyphenols: Design, synthesis and free-radical scavenging activities” (Eur J Med Chem, 2012) one finds IC50 and Ratio data, which are given here for 25 compounds.

Assay [1] relates to Radical scavenging activity. Put plainly: Antioxidant activity assessed as DPPH free radical scavenging activity by UV-Vis spectrophotometry. The class given is functional. In a few lines:
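DPPH methanolic solution (1.5 mL) mixed with 0.750 mL compound solution at 1, 0.5, 0.25, 0.125 and 0.0625 mg/mL; absorbance decrease read at 517 nm and % remaining DPPH radical calculated. IC50 (concentration halving initial DPPH) derived by regression across concentrations, expressed as nmol/mL.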

Assay [2] can be described thus: Antioxidant activity assessed as trolox equivalents ratio of AAPH radical scavenging activity after 30 mins by ORAC-fluorescein assay. The class given is functional. The method in brief: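 Compounds dissolved in PBS immediately before use, pH 7.4; fluorescein quenching initiated by AAPH, fluorescence (excitation 485 nm) read at 37 °C every 5 min up to 30 min. Net area under fluorescein decay curve (blank minus sample) converted to Trolox equivalents via 10–50 µM Trolox calibration; three replicates.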

For the compound `COC(=O)[C@H](CS)NC(=O)/C=C/c1ccc(O)cc1`, the IC50 in assay [1] came to 148 µM. On to `COC(=O)[C@@H](N)CCSC.Cl` [METHIONINE METHYL ESTER HYDROCHLORIDE], for which the IC50 in assay [1] is more than 1250 µM. Besides, the Ratio in assay [2] stood at 0.8. Turning to `COC(=O)[C@@H](N)Cc1ccc(O)cc1.Cl`, in assay [1], the IC50 was more than 1280 µM. Besides, the Ratio in assay [2] was 3.9. Turning to `Cc1c(C)c2c(c(C)c1O)CCC(C)(C(=O)O)O2` (racemic) [TROLOX], in assay [1], the IC50 stood at 55 µM. On to `O=C(Cc1ccc(O)c(O)c1)N[C@@H](CS)C(=O)NCCc1ccc(O)c(O)c1`, for which, in assay [1], the IC50 was 20 µM. The Ratio in assay [2] worked out at 1.77.

With `COC(=O)[C@H](CS)NC(=O)/C=C/c1cccc(O)c1`, the IC50 in assay [1] is 185 µM. As for `COC(=O)[C@@H](N)CS.Cl`, in assay [1], the IC50 was found to be 123 µM. Moreover, the Ratio in assay [2] is 0.3. In the case of `COC(=O)[C@H](CS)NC(=O)Cc1ccc(O)c(O)c1`, the IC50 in assay [1] worked out at 29 µM. Also, in assay [2], the Ratio is 3. Regarding `COC(=O)[C@H](CS)NC(=O)/C=C/c1ccccc1O`, in assay [1], the IC50 came out at 150 µM.

Regarding `O=C(O)/C=C/c1ccc(O)c(O)c1` [CAFFEIC ACID], the IC50 in assay [1] came out at 41 µM. The Ratio in assay [2] was determined as 2.7. Regarding `COC(=O)[C@H](CS)NC(=O)c1cc(OC)c(O)c(OC)c1`, the IC50 in assay [1] was 143 µM. Take `COC(=O)[C@H](CS)NC(=O)Cc1ccc(O)c(OC)c1`: the IC50 in assay [1] is 82 µM. The Ratio in assay [2] amounted to 2.4.

`COC(=O)[C@H](CS)NC(=O)/C=C/c1ccc(O)c(O)c1`: the half-inhibitory concentration (IC50) in assay [1] worked out at 22 µM. Moreover, the Ratio in assay [2] turned out to be 1.4. As to `CSCC[C@H](NC(=O)/C=C/c1ccc(O)c(O)c1)C(=O)NCCc1ccc(O)c(O)c1`, in assay [1], the IC50 was found to be 23 µM. Besides, in assay [2], the Ratio came to 3.38.

As for `COC(=O)[C@H](Cc1ccc(O)cc1)NC(=O)Cc1ccc(O)c(O)c1`, the IC50 in assay [1] was determined as 44 µM. The Ratio in assay [2] amounted to 4.8. On the same counts, the results for `COC(=O)[C@H](CCSC)NC(=O)/C=C/c1ccc(O)c(O)c1` are 25 µM and 2.3. Regarding `COC(=O)[C@H](Cc1ccc(O)cc1)NC(=O)/C=C/c1ccc(O)c(O)c1`, the IC50 in assay [1] worked out at 30 µM. In addition, the Ratio in assay [2] was found to be 3.4. Taken in the same sequence, the figures for `COC(=O)[C@H](CS)NC(=O)/C=C/c1ccc(O)c(OC)c1` were 84 µM and 1.4. On the same counts, the results for `CSCC[C@H](NC(=O)Cc1ccc(O)c(O)c1)C(=O)NCCc1ccc(O)c(O)c1` are 68 µM and 1.24. On the same counts, the results for `O=C(O)Cc1ccc(O)c(O)c1` [3,4-DIHYDROXYPHENYLACETIC ACID] are 26 µM and 4.2. On to `O=C(/C=C/c1ccc(O)c(O)c1)N[C@@H](Cc1ccc(O)cc1)C(=O)NCCc1ccc(O)c(O)c1`, for which the IC50 in assay [1] is 32 µM. For the same compound, in assay [2], the Ratio was determined as 2.79. Taken in the same sequence, the figures for `COC(=O)[C@H](CCSC)NC(=O)Cc1ccc(O)c(O)c1` were 48 µM and 3.6. As to `COC(=O)[C@H](CS)NC(=O)/C=C/c1cc(OC)c(O)c(OC)c1`, the IC50 in assay [1] turned out to be 76 µM. In addition, in assay [2], the Ratio is 1.3. Turning to `O=C(/C=C/c1ccc(O)c(O)c1)N[C@@H](CS)C(=O)NCCc1ccc(O)c(O)c1`, the IC50 in assay [1] amounted to 26 µM. Moreover, the Ratio in assay [2] turned out to be 0.855. On the same counts, the results for `O=C(Cc1ccc(O)c(O)c1)N[C@@H](Cc1ccc(O)cc1)C(=O)NCCc1ccc(O)c(O)c1` are 32 µM and 3.82.
